{"source": "ChEMBL document CHEMBL1157014", "about": "“Synthesis, characterization and biological evaluation of some thiourea derivatives bearing benzothiazole moiety as potential antimicrobial and anticancer agents” (Eur J Med Chem, 2010)", "data": [{"system": "Pichia kudriavzevii", "assay": "Antifungal activity against Candida krusei ATCC 6268 after 48 hrs by browth microdilution assay", "assay_type": "functional", "settings": "ATCC 6268, 48 h", "procedure,_shortened": "(§1)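 Yeast colonies suspended in 0.9% saline and adjusted to McFarland 0.5, then tested by CLSI broth microdilution. Compounds in DMSO, diluted with distilled water to 3.125–100 µg/ml, with DMSO as negative control and nystatin as reference. Incubation at 37 °C, read after 48 h. MIC is the lowest concentration with no visible growth.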", "units": {"MIC": "µg/mL"}, "values": [{"molecule": "O=C(NC(=S)Nc1nc2ccccc2s1)c1ccccc1", "MIC": 50}, {"molecule": "CCCC(=O)NC(=S)Nc1nc2ccccc2s1", "MIC": 25}, {"molecule": "Nc1ccc2sc(NC(=S)NC(=O)c3cccs3)nc2c1", "MIC": 25}]}, {"system": "Pseudomonas aeruginosa", "assay": "(§2) Antibacterial activity against Pseudomonas aeruginosa ATCC 27853 after 24 hrs by browth microdilution assay", "assay_type": "functional", "settings": "not given", "procedure,_shortened": "(§3)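 Broth microdilution per CLSI. Colonies suspended in 0.9% saline and adjusted to McFarland 0.5. Compounds dissolved in DMSO, diluted with distilled water to 100, 50, 25, 12.5, 6.25 and 3.125 µg/ml, with DMSO as negative control. Gentamycin (Gram-negative) and amikacin (Gram-positive) served as reference drugs. Incubation at 37 °C for 24 h. MIC taken as the lowest concentration preventing visible growth.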", "units": {"MIC": "µg/mL"}, "values": [{"molecule": "GENTAMICIN", "MIC": 1}]}, {"system": "Pseudomonas aeruginosa", "assay": "as §2", "assay_type": "functional", "settings": "ATCC 27853, 24 h", "procedure,_shortened": "as §3", "units": {"MIC": "µg/mL"}, "values": [{"molecule": "O=C(NC(=S)Nc1nc2cc(Br)ccc2s1)c1cccs1", "MIC": 25}, {"molecule": "Nc1ccc2sc(NC(=S)NC(=O)c3cccs3)nc2c1", "MIC": 50}]}, {"system": "MCF7", "assay": "Cytotoxicity against human MCF7 after 48 hrs by MTT assay", "assay_type": "functional, cell-based", "settings": "MCF7, 48 h", "procedure,_shortened": "(§4)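 MCF-7 cells in MEM with 10% FBS at 5% CO2 were exposed to compounds (1–100 µM, 0.1% DMSO vehicle) for 48 or 72 h before MTT read-out. IC50 values came from the MTT assay.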", "units": {"IC50": "µM"}, "values": [{"molecule": "O=C(NC(=S)Nc1nc2cc(Br)ccc2s1)c1cccs1", "IC50": 15.7}]}, {"system": "Candida tropicalis", "assay": "Antifungal activity against Candida tropicalis ATCC 20336 after 48 hrs by browth microdilution assay", "assay_type": "functional", "settings": "ATCC 20336, 48 h", "procedure,_shortened": "as §1", "units": {"MIC": "µg/mL"}, "values": [{"molecule": "O=C(NC(=S)Nc1nc2ccccc2s1)c1ccccc1", "MIC": 50}, {"molecule": "CCCC(=O)NC(=S)Nc1nc2ccccc2s1", "MIC": 50}, {"molecule": "Nc1ccc2sc(NC(=S)NC(=O)c3cccs3)nc2c1", "MIC": 25}]}, {"system": "Escherichia coli", "assay": "microbe, parasite or virus in culture", "settings": "ATCC 25922, 24 h", "units": {"MIC": "µg/mL"}, "values": [{"molecule": "O=C(NC(=S)Nc1nc2cc(Br)ccc2s1)c1cccs1", "MIC": 25}, {"molecule": "Nc1ccc2sc(NC(=S)NC(=O)c3cccs3)nc2c1", "MIC": 20}]}, {"system": "HeLa", "assay": "Cytotoxicity against human HeLa after 24 hrs by MTT assay", "assay_type": "functional, cell-based", "settings": "not given", "procedure,_shortened": "(§5)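 Cells grown in MEM with 10% FBS and 1% glutamine at 5% CO2, seeded at 1.0×10^4 cells. Exposed to compounds at 1–100 µM in medium containing 0.1% DMSO for 24 h at 37 °C. MTT (1 mg/ml) added for 5 h at 37 °C, then DMSO added and absorbance read at 540 nm. Run in triplicate; IC50 determined.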", "units": {"IC50": "µM"}, "values": [{"molecule": "O=C(NC(=S)Nc1nc2cc(Br)ccc2s1)c1cccs1", "IC50": 46.5}, {"molecule": "O=C(NC(=S)Nc1nc2ccccc2s1)c1ccccc1", "IC50": 57.5}, {"molecule": "CCCC(=O)NC(=S)Nc1nc2ccccc2s1", "IC50": 56.7}, {"molecule": "Nc1ccc2sc(NC(=S)NC(=O)c3cccs3)nc2c1", "IC50": 56.1}, {"molecule": "O=C(NC(=S)Nc1nc2ccccc2s1)c1ccc([N+](=O)[O-])cc1", "IC50": 62.6}]}, {"system": "Proteus vulgaris", "assay": "(§6) Antibacterial activity against Proteus vulgaris ATCC 13315 after 24 hrs by browth microdilution assay", "assay_type": "functional", "settings": "not given", "procedure,_shortened": "as §3", "units": {"MIC": "µg/mL"}, "values": [{"molecule": "GENTAMICIN", "MIC": 2}]}, {"system": "Proteus vulgaris", "assay": "as §6", "assay_type": "functional", "settings": "ATCC 13315, 24 h", "procedure,_shortened": "as §3", "units": {"MIC": "µg/mL"}, "values": [{"molecule": "O=C(NC(=S)Nc1nc2cc(Br)ccc2s1)c1cccs1", "MIC": 50}, {"molecule": "Nc1ccc2sc(NC(=S)NC(=O)c3cccs3)nc2c1", "MIC": 25}]}, {"system": "MCF7", "assay": "Cytotoxicity against human MCF7 after 72 hrs by MTT assay", "assay_type": "functional, cell-based", "settings": "MCF7, 72 h", "procedure,_shortened": "as §4", "units": {"IC50": "µM"}, "values": [{"molecule": "O=C(NC(=S)Nc1nc2cc(Br)ccc2s1)c1cccs1", "IC50": 12.1}]}, {"system": "Nakaseomyces glabratus", "assay": "Antifungal activity against Candida glabrata ATCC 32554 after 48 hrs by browth microdilution assay", "assay_type": "functional", "settings": "ATCC 32554, 48 h", "procedure,_shortened": "as §1", "units": {"MIC": "µg/mL"}, "values": [{"molecule": "O=C(NC(=S)Nc1nc2ccccc2s1)c1ccccc1", "MIC": 25}, {"molecule": "CCCC(=O)NC(=S)Nc1nc2ccccc2s1", "MIC": 50}, {"molecule": "Nc1ccc2sc(NC(=S)NC(=O)c3cccs3)nc2c1", "MIC": 20}]}, {"system": "Candida albicans", "assay": "Antifungal activity against Candida albicans ATCC 90028 after 48 hrs by browth microdilution assay", "assay_type": "functional", "settings": "ATCC 90028, 48 h", "procedure,_shortened": "as §1", "units": {"MIC": "µg/mL"}, "values": [{"molecule": "O=C(NC(=S)Nc1nc2ccccc2s1)c1ccccc1", "MIC": 50}, {"molecule": "CCCC(=O)NC(=S)Nc1nc2ccccc2s1", "MIC": 20}, {"molecule": "Nc1ccc2sc(NC(=S)NC(=O)c3cccs3)nc2c1", "MIC": 25}]}, {"system": "Enterobacter cloacae", "assay": "(§7) Antibacterial activity against Enterobacter cloacae ATCC 13047 after 24 hrs by browth microdilution assay", "assay_type": "functional", "settings": "not given", "procedure,_shortened": "as §3", "units": {"MIC": "µg/mL"}, "values": [{"molecule": "GENTAMICIN", "MIC": 2}]}, {"system": "Enterobacter cloacae", "assay": "as §7", "assay_type": "functional", "settings": "ATCC 13047, 24 h", "procedure,_shortened": "as §3", "units": {"MIC": "µg/mL"}, "values": [{"molecule": "O=C(NC(=S)Nc1nc2cc(Br)ccc2s1)c1cccs1", "MIC": 50}, {"molecule": "Nc1ccc2sc(NC(=S)NC(=O)c3cccs3)nc2c1", "MIC": 50}]}, {"system": "MCF7", "assay": "Cytotoxicity against human MCF7 after 24 hrs by MTT assay", "assay_type": "functional, cell-based", "settings": "MCF7, 24 h", "procedure,_shortened": "as §5", "units": {"IC50": "µM"}, "values": [{"molecule": "O=C(NC(=S)Nc1nc2cc(Br)ccc2s1)c1cccs1", "IC50": 24.2}, {"molecule": "O=C(NC(=S)Nc1nc2ccccc2s1)c1ccccc1", "IC50": 37.3}, {"molecule": "CCCC(=O)NC(=S)Nc1nc2ccccc2s1", "IC50": 36.6}, {"molecule": "Nc1ccc2sc(NC(=S)NC(=O)c3cccs3)nc2c1", "IC50": 28.4}, {"molecule": "O=C(NC(=S)Nc1nc2ccccc2s1)c1ccc([N+](=O)[O-])cc1", "IC50": 33.8}]}]}
